Measurements pooled from the literature.
Each line is one published result; the experiments were not run side by side.
Concentration: 1 µM
CDK5 with p35: Cyclin-dependent kinase 5, with p35 (CDK5, Homo sapiens, UniProt Q00535)
CDK5: Cyclin-dependent kinase 5 (CDK5, Homo sapiens, UniProt Q00535)

Structure (SMILES) | target | effect on | mode | technique | measurement | value
COc1ccc2oc(-c3ccc4nc(N)oc4c3)c/c(=N\c3ccccc3NC(=O)CCN)c2c1 | CDK5 with p35 | binding | – | – | remaining binding | 107%
CC(C)S(=O)(=O)c1ccc2nccc(Nc3ccc4sc(C5CCCC5)nc4c3)c2c1 | CDK5 with p35 | enzyme activity | inhibitor | – | activity vs control | 101%
Cc1cc(S(=O)(=O)N[C@H]2CC[C@H](CN3CCN(c4ccc(C5CCC(=O)NC5=O)cc4F)CC3)CC2)ccc1Nc1ncc(C(F)(F)F)c(N2CCC[C@](C)(O)C2)n1 (some centres unmarked) | CDK5 | binding | – | competition with immobilised ligand | remaining binding | 29%
CN1CCN(C(=O)c2ccc(NC(=O)Nc3ccc(N(C)c4ccnc(Nc5ccc(CS(C)(=O)=O)cc5)n4)cc3)cc2)CC1 | CDK5 | binding | – | competition with immobilised ligand | remaining binding | 91%
C=CC(=O)N1CCC([C@@H]2CCNc3c(C(N)=O)c(-c4ccc(Oc5ccccc5)cc4)nn32)CC1 | CDK5 | enzyme activity | inhibitor | – | inhibition | 7%
CNS(=O)(=O)c1ccc(Nc2ncc(C(F)(F)F)c(N3CCC[C@](C)(O)C3)n2)c(C)c1 | CDK5 | binding | – | competition with immobilised ligand | remaining binding | 13%
C[C@H]1CC[C@H](n2c3cnccc3c3cnc(Nc4ccc5c(n4)CCN(C(=O)CO)C5)nc32)CC1 | CDK5 | binding | – | competition with immobilised ligand | remaining binding | 26%
C=CC(=O)N1CCC[C@@H](n2nc(-c3ccc(Oc4ccccc4)cc3)c3c(N)ncnc32)C1 | CDK5 | enzyme activity | inhibitor | – | inhibition | 10%
